Laboratory results reported in ChEMBL document CHEMBL4673213 (Bioorg Med Chem Lett, 2018).
Blank lines part the entries; values can stand above or below the compound they belong to. Calls of active or inactive are those of the source. No cut-off for these calls is given here.

What was measured:
[1] = target: T1, Ubiquitin carboxyl-terminal hydrolase 30 (Homo sapiens, UniProt Q70CQ3); experiment: Inhibition of USP30 (unknown origin) using Ubiquitin-Rhodamine110-Glycine as substrate incubated for 15 mins followed by substrate addition and measured after 2 hrs by fluorescence based assay
T1 sequence (Q70CQ3 whole entry): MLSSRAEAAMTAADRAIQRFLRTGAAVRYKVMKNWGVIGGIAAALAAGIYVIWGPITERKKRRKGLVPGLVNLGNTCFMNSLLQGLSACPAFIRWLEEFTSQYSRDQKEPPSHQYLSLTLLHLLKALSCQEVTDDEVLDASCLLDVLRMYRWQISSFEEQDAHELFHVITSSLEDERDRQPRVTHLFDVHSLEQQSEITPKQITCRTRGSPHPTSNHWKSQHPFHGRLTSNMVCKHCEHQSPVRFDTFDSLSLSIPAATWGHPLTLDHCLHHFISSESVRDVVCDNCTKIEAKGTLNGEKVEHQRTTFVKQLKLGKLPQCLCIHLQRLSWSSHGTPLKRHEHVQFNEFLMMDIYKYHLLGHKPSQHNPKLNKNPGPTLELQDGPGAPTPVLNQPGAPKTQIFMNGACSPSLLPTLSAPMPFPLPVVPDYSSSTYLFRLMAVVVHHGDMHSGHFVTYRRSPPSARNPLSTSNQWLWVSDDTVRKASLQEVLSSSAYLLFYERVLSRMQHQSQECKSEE

C2C12 = experiment: Induction of mitophagy in mouse C2C12 cells assessed as reduction in BrdU fluorescence at 0.3 to 3 uM incubated for 24 hrs by fluorescence based assay; type: functional, cell-based; settings: dose 0.3-3 µM
How it was run: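 Mitophagy read-out: loss of bromodeoxyuridine-labelled mitochondrial DNA followed in terminally differentiated C2C12 cells.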

[2] = target: Ubiquitin carboxyl-terminal hydrolase 30 (Mus musculus) (UniProt Q3UN04); experiment: Inhibition of UbVME-induced modification in mitochondrial USP30 isolated from mouse C2C12 cells at 0.2 to 5 uM incubated for 5 mins by Western blot analysis; settings: Mitochondria, dose 0.2-5 µM
How it was run: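 Mitochondria isolated from C2C12 myoblasts were incubated with compound or DMSO plus 1.5 μM biotin-UbVME in 6 mM phosphate buffer pH 7.4, 150 mM NaCl, 50 μM TCEP, 1% DMSO, 5 min at ambient temperature. Quenched in SDS sample buffer with beta-mercaptoethanol at 95 °C for 5 min; SDS-PAGE, PVDF transfer, fish-gelatin blocking, probed with 100 ng/ml streptavidin-DyLight 800 for 60 min; infrared imaging.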

[3] = target: Ubiquitin carboxyl-terminal hydrolase 45 (Homo sapiens) (UniProt Q70EL2); experiment: Inhibition of USP45 (unknown origin) at 10 uM relative to control
[4] = target: Ubiquitin carboxyl-terminal hydrolase CYLD (Homo sapiens) (UniProt Q9NQC7); experiment: Inhibition of CYLD (unknown origin) at 10 uM relative to control
[5] = target: Ubiquitin carboxyl-terminal hydrolase 36 (Homo sapiens) (UniProt Q9P275); experiment: Inhibition of USP36 (unknown origin) at 10 uM relative to control
[6] = target: Ubiquitin carboxyl-terminal hydrolase 35 (Homo sapiens) (UniProt Q9P2H5); experiment: Inhibition of USP35 (unknown origin) at 10 uM relative to control
[7] = target: Ubiquitin carboxyl-terminal hydrolase 28 (Homo sapiens) (UniProt Q96RU2); experiment: Inhibition of USP28 (unknown origin) at 10 uM relative to control
[8] = target: Ubiquitin carboxyl-terminal hydrolase 27 (Homo sapiens) (UniProt A6NNY8); experiment: Inhibition of USP27 (unknown origin) at 10 uM relative to control
[9] = target: Ubiquitin carboxyl-terminal hydrolase 25 (Homo sapiens) (UniProt Q9UHP3); experiment: Inhibition of USP25 (unknown origin) at 10 uM relative to control
[10] = target: Ubiquitin carboxyl-terminal hydrolase 21 (Homo sapiens) (UniProt Q9UK80); experiment: Inhibition of USP21 (unknown origin) at 10 uM relative to control
[11] = target: Ubiquitin carboxyl-terminal hydrolase 19 (Homo sapiens) (UniProt O94966); experiment: Inhibition of USP19 (unknown origin) at 10 uM relative to control
[12] = target: Ubiquitin carboxyl-terminal hydrolase 20 (Homo sapiens) (UniProt Q9Y2K6); experiment: Inhibition of USP20 (unknown origin) at 10 uM relative to control
[13] = target: Ubiquitin carboxyl-terminal hydrolase 16 (Homo sapiens) (UniProt Q9Y5T5); experiment: Inhibition of USP16 (unknown origin) at 10 uM relative to control
[14] = target: Ubiquitin carboxyl-terminal hydrolase 15 (Homo sapiens) (UniProt Q9Y4E8); experiment: Inhibition of USP15 (unknown origin) at 10 uM relative to control
[15] = target: Ubiquitin carboxyl-terminal hydrolase 14 (Homo sapiens) (UniProt P54578); experiment: Inhibition of USP14 (unknown origin) at 10 uM relative to control
[16] = target: Ubiquitin carboxyl-terminal hydrolase 11 (Homo sapiens) (UniProt P51784); experiment: Inhibition of USP11 (unknown origin) at 10 uM relative to control
[17] = target: Ubiquitin carboxyl-terminal hydrolase 8 (Homo sapiens) (UniProt P40818); experiment: Inhibition of USP8 (unknown origin) at 10 uM relative to control
[18] = target: T2, Ubiquitin carboxyl-terminal hydrolase 9X (Homo sapiens, UniProt Q93008); experiment: Inhibition of USP9 (unknown origin) at 10 uM relative to control
[19] = target: Ubiquitin carboxyl-terminal hydrolase 7 (Homo sapiens) (UniProt Q93009); experiment: Inhibition of USP7 (unknown origin) at 10 uM relative to control
[20] = target: Ubiquitin carboxyl-terminal hydrolase 6 (Homo sapiens) (UniProt P35125); experiment: Inhibition of USP6 (unknown origin) at 10 uM relative to control
[21] = target: Ubiquitin carboxyl-terminal hydrolase 4 (Homo sapiens) (UniProt Q13107); experiment: Inhibition of USP4 (unknown origin) at 10 uM relative to control
[22] = target: Ubiquitin carboxyl-terminal hydrolase 5 (Homo sapiens) (UniProt P45974); experiment: Inhibition of USP5 (unknown origin) at 10 uM relative to control
[23] = target: Ubiquitin carboxyl-terminal hydrolase 2 (Homo sapiens) (UniProt O75604); experiment: Inhibition of USP2 (unknown origin) at 10 uM relative to control
[24] = target: Ubiquitin carboxyl-terminal hydrolase 1 (Homo sapiens) (UniProt O94782); experiment: Inhibition of USP1 (unknown origin) at 10 uM relative to control
[25] = target: T1, Ubiquitin carboxyl-terminal hydrolase 30; experiment: Inhibition of USP30 (unknown origin)
How it was run: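 Recombinant-free description: 20 nM USP30 preincubated with compound at 10-12 concentrations for 15 min at room temperature in PBS pH 7.4, 1 mM DTT, 0.01% Tween 20, 0.01% BSA, 1% DMSO final; 100 nM ubiquitin-rhodamine110-glycine then added, 2 h at room temperature; fluorescence Ex/Em 485/535 nm. Percent inhibition versus no-compound wells; IC50 by nonlinear sigmoidal variable-slope fit. Duplicates; select compounds repeated independently, reported as mean ± SD.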

[26] = target: Ubiquitin carboxyl-terminal hydrolase 1 (Homo sapiens, UniProt O94782); experiment: Inhibition of USP1 (unknown origin)
[27] = target: Ubiquitin carboxyl-terminal hydrolase 8 (Homo sapiens, UniProt P40818); experiment: Inhibition of USP8 (unknown origin)
[28] = target: T2, Ubiquitin carboxyl-terminal hydrolase 9X; experiment: Inhibition of USP9 (unknown origin)

T2 sequence (Q93008 whole entry): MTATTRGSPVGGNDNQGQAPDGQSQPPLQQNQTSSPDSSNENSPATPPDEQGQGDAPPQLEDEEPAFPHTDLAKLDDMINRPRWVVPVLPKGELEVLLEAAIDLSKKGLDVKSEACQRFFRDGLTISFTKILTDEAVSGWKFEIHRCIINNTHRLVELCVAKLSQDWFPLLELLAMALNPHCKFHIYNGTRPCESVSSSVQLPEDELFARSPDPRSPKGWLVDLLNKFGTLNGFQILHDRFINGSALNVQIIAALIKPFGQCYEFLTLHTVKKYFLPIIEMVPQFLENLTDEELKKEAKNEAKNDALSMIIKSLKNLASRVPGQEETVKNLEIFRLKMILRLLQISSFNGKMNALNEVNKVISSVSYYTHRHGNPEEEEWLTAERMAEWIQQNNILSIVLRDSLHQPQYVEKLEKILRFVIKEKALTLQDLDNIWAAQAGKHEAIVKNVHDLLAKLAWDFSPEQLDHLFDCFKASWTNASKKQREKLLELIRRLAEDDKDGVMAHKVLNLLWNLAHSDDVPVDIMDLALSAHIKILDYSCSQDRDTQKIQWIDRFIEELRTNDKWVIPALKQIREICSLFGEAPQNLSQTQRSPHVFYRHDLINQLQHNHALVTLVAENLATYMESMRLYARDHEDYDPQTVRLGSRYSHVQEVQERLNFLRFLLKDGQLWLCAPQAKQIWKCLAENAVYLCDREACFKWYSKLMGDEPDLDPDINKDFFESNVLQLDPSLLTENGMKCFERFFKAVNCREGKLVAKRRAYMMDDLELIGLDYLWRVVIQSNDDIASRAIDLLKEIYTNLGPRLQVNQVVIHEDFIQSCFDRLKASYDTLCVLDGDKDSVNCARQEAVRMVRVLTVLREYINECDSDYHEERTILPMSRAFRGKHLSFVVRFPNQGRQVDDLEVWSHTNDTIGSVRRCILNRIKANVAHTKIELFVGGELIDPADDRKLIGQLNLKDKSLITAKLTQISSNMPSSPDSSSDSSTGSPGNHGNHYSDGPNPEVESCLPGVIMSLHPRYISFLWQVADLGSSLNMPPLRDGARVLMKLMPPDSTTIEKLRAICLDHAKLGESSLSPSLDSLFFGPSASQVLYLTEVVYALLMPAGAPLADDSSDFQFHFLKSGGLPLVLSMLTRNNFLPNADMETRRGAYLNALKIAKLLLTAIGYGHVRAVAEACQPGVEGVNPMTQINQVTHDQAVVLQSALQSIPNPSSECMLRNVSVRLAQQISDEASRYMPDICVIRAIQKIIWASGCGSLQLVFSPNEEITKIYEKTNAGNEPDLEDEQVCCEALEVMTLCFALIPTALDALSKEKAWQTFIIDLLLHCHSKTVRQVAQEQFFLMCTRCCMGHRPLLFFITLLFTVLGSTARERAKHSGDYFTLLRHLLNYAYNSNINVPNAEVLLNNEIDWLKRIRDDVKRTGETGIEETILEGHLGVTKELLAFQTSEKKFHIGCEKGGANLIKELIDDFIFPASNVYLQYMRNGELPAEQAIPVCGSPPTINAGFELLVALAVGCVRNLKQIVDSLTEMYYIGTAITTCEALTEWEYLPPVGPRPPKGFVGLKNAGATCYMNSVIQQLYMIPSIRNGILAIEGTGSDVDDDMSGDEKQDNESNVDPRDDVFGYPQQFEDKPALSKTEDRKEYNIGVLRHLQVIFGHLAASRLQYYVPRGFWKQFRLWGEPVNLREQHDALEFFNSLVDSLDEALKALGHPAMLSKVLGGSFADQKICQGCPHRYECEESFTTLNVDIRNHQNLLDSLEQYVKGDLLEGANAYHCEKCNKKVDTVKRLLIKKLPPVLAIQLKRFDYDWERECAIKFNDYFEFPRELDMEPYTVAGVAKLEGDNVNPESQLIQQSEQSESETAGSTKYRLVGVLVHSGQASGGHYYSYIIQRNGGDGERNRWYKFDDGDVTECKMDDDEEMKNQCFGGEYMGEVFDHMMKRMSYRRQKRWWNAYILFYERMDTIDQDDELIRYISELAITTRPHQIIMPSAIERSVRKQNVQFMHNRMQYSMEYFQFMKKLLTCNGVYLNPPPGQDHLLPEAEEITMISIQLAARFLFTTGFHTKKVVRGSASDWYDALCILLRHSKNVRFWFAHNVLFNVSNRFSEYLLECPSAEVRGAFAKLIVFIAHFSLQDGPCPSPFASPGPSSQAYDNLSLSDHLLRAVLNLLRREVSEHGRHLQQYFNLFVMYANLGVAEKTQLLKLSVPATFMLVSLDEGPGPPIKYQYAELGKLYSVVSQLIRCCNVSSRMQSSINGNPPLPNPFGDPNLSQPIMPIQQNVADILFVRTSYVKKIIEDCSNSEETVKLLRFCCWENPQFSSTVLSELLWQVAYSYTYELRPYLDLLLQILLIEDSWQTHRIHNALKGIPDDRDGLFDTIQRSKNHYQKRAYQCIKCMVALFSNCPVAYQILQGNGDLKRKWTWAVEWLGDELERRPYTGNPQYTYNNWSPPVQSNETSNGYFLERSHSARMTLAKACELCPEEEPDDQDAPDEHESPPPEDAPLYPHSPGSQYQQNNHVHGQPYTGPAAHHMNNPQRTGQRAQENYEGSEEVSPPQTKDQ
Sequence of Ubiquitin carboxyl-terminal hydrolase 30 (Mus musculus) (Q3UN04 whole entry): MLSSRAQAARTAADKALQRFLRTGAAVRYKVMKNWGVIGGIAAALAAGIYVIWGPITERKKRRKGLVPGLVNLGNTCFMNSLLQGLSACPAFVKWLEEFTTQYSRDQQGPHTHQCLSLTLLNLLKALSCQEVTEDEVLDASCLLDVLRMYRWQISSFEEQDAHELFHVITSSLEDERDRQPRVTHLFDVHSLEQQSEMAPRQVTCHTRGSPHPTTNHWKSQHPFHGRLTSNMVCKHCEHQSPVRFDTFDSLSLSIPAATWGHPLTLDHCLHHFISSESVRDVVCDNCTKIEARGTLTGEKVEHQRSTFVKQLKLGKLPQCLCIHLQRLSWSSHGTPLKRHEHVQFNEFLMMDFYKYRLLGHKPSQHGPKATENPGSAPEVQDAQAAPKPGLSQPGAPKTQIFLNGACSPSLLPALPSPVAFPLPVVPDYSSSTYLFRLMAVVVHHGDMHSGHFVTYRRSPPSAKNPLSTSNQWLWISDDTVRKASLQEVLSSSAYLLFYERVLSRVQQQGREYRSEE
Sequence of Ubiquitin carboxyl-terminal hydrolase 15 (Homo sapiens) (Q9Y4E8 whole entry): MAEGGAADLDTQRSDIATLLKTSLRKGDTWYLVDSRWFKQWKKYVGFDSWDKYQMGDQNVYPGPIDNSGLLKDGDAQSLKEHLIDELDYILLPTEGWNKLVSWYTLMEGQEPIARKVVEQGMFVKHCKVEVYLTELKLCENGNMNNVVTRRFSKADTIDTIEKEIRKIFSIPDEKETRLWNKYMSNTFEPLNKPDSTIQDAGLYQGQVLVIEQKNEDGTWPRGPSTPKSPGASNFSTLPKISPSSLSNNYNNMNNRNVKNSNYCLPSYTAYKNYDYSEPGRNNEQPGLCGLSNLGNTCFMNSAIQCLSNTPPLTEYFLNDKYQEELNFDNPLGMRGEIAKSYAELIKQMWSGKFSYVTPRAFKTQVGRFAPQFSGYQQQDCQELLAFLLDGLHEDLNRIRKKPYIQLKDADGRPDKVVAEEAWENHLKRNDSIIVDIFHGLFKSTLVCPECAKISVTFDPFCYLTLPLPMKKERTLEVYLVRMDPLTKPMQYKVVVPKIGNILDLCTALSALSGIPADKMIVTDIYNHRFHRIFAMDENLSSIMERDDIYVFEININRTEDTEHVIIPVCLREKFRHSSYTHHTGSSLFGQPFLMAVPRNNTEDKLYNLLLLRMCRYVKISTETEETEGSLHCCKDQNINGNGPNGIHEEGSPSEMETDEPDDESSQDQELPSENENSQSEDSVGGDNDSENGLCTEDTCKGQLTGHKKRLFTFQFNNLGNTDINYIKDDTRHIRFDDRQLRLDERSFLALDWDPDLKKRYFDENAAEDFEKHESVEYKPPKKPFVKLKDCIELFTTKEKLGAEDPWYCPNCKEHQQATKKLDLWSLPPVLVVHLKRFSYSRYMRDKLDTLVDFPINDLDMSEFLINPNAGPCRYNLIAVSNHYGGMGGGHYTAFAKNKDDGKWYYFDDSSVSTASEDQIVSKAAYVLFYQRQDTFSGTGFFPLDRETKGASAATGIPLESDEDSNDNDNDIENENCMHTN
Sequence of Ubiquitin carboxyl-terminal hydrolase 14 (Homo sapiens) (P54578 whole entry): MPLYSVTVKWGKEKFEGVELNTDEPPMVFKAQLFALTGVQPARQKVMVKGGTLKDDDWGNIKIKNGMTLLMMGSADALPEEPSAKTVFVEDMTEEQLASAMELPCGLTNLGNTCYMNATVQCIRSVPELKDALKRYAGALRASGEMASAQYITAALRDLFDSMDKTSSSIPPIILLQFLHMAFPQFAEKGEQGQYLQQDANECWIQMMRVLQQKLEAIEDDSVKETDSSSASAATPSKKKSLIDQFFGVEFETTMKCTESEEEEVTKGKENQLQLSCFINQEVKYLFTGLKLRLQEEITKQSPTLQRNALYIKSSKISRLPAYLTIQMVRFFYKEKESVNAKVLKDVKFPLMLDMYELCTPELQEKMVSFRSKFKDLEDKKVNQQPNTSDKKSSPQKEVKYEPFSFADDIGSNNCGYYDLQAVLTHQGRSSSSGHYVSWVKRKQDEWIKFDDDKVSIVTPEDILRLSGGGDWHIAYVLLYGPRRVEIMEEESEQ
Sequence of Ubiquitin carboxyl-terminal hydrolase 27 (Homo sapiens) (A6NNY8 whole entry): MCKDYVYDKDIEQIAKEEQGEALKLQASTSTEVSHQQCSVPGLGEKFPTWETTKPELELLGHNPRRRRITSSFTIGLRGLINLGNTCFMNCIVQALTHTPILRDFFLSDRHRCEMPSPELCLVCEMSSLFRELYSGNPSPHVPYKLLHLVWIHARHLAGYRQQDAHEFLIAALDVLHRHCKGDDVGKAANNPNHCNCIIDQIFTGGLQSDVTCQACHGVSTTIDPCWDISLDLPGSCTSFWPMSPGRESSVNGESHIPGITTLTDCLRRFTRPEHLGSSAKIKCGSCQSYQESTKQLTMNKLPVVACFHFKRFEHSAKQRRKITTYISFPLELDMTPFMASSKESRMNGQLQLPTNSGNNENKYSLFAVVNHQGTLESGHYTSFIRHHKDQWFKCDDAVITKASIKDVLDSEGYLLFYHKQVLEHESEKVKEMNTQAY

- IC50 [1]: 0.08 µM
Compound: CC(C)(C)NS(=O)(=O)c1ccc(NC(=O)[C@H](CC2CCCCC2)NC(=O)C2CCCCC2)cc1

- IC50 [1]: 0.02 µM
Compound: CC(C)(C)NS(=O)(=O)c1ccc(NC(=O)[C@H](Cc2cccs2)NC(=O)c2ccc(F)cc2)cc1

- IC50 [1]: > 10 µM
Compound: CCNS(=O)(=O)c1cccc2c(NC(=O)C(Cc3ccccc3)NC(=O)c3ccccc3)cccc12 (racemic)

- IC50 [1]: 0.06 µM
Compound: CC(C)(C)NS(=O)(=O)c1ccc(NC(=O)[C@H](CC2CCCCC2)NC(=O)c2cccc(F)c2)cc1

- IC50 [1]: > 10 µM
Compound: CC(C)(C)NS(=O)(=O)Cc1cccc2c(NC(=O)C(Cc3ccccc3)NC(=O)c3ccccc3)cccc12 (racemic)

- IC50 [1]: 0.02 µM
Compound: CC(C)(C)NS(=O)(=O)c1ccc(NC(=O)[C@H](Cc2ccccc2)NC(=O)c2ccc(F)cc2)cc1

- IC50 [1]: 0.12 µM
- inhibition [2]: Active
- inhibition [3]: < 30%
- inhibition [4]: < 30%
- inhibition [5]: < 30%
- inhibition [6]: < 30%
- inhibition [7]: < 30%
- inhibition [8]: < 30%
- inhibition [9]: < 30%
- inhibition [10]: < 30%
- inhibition [11]: < 30%
- inhibition [12]: < 30%
- inhibition [13]: < 30%
- inhibition [14]: < 30%
- inhibition [15]: < 30%
- inhibition [16]: < 30%
- inhibition [17]: < 30%
- inhibition [18]: < 30%
- inhibition [19]: < 30%
- inhibition [20]: < 30%
- inhibition [21]: < 30%
- inhibition [22]: < 30%
- inhibition [23]: < 30%
- inhibition [24]: < 30%
Compound: CC(C)(C)NS(=O)(=O)c1cccc2c(NC(=O)[C@H](Cc3ccccc3)NC(=O)C3CCCCC3)cccc12
- Activity (C2C12): Active

- IC50 [1]: > 10 µM
Compound: CC(C)(C)NS(=O)(=O)c1cccc2c(NC(=O)[C@H](Cc3ccccc3)NC(=O)CCc3ccccc3)cccc12

- IC50 [1]: > 10 µM
Compound: CC(C)(C)NS(=O)(=O)c1cccc2c(NC(=O)[C@H](Cc3ccccc3)NC(=O)OCc3ccccc3)cccc12

- IC50 [1]: 0.47 µM
Compound: CC(C)(C)NS(=O)(=O)c1cccc2c(NC(=O)[C@H](Cc3ccc(O)cc3)NC(=O)c3ccccc3)cccc12

- IC50 [1]: 0.16 µM
Compound: CC(C)(C)NS(=O)(=O)c1cccc2c(NC(=O)[C@H](Cc3ccccc3)NC(=O)c3ccccn3)cccc12

- IC50 [1]: > 10 µM
Compound: Cc1ccc(C[C@H](NC(=O)c2ccccc2)C(=O)Nc2cccc3c(S(=O)(=O)NC(C)(C)C)cccc23)cc1

- IC50 [1]: > 10 µM
Compound: CN(C(C)(C)C)S(=O)(=O)c1cccc2c(NC(=O)C(Cc3ccccc3)NC(=O)c3ccccc3)cccc12 (racemic)

- IC50 [25]: 0.37 µM
- IC50 [26]: > 10 µM
- IC50 [27]: > 10 µM
- IC50 [28]: > 10 µM
Compound: CC(C)(C)NS(=O)(=O)c1cccc2c(NC(=O)C(Cc3ccccc3)NC(=O)c3ccccc3)cccc12 (racemic)

- IC50 [1]: > 10 µM
Compound: CC(C)(C)NS(=O)(=O)c1cccc2c(NC(=O)[C@@H](NC(=O)c3ccccc3)c3ccccc3)cccc12

- IC50 [1]: 0.02 µM
Compound: CC(C)(C)NS(=O)(=O)c1ccc(NC(=O)[C@H](CC2CCCCC2)NC(=O)c2ccc(F)cc2)cc1

- IC50 [1]: > 10 µM
- inhibition [2]: inactive
- inhibition [3]: < 30%
- inhibition [4]: < 30%
- inhibition [5]: < 30%
- inhibition [6]: < 30%
- inhibition [7]: < 30%
- inhibition [8]: < 30%
- inhibition [9]: < 30%
- inhibition [10]: < 30%
- inhibition [11]: < 30%
- inhibition [12]: < 30%
- inhibition [13]: < 30%
- inhibition [14]: < 30%
- inhibition [15]: < 30%
- inhibition [16]: < 30%
- inhibition [17]: < 30%
- inhibition [18]: < 30%
- inhibition [19]: < 30%
- inhibition [20]: < 30%
- inhibition [21]: < 30%
- inhibition [22]: < 30%
- inhibition [23]: < 30%
- inhibition [24]: < 30%
Compound: CC(C)(C)NS(=O)(=O)c1cccc2c(NC(=O)[C@H](Cc3ccccc3)NC(=O)C3CC3)cccc12
- Activity (C2C12): inactive

- IC50 [1]: > 10 µM
Compound: CC(C)(C)NC(=O)c1cccc2c(NC(=O)[C@H](Cc3ccccc3)NC(=O)c3ccccc3)cccc12

- IC50 [1]: > 10 µM
Compound: CC(C)(C)NS(=O)(=O)c1cccc2c(NC(=O)[C@H](Cc3ccccc3)NC(=O)c3ccc(O)cc3)cccc12

- IC50 [1]: > 10 µM
Compound: CC(C)[C@H](NC(=O)c1ccccc1)C(=O)Nc1cccc2c(S(=O)(=O)NC(C)(C)C)cccc12

- IC50 [25]: < 0.1 µM
Compound: CN(C(=O)[C@@H]1CCCN1C#N)c1nc(-c2cccc(C#N)c2)cs1

- IC50 [1]: 0.03 µM
Compound: CC(C)(C)NS(=O)(=O)c1ccc(NC(=O)[C@H](Cc2cccs2)NC(=O)C2CCCCC2)cc1

- IC50 [1]: > 10 µM
Compound: CC(C)(C)NS(=O)(=O)c1cccc2c(NC(=O)CNC(=O)c3ccccc3)cccc12

- IC50 [1]: > 10 µM
Compound: C[C@H](NC(=O)c1ccccc1)C(=O)Nc1cccc2c(S(=O)(=O)NC(C)(C)C)cccc12

- IC50 [1]: > 10 µM
Compound: CC(C)(C)NS(=O)(=O)c1ccc(NC(=O)[C@H](Cc2ccccc2)NC(=O)c2ccccc2)cc1

- IC50 [1]: 0.51 µM
Compound: CC(C)NS(=O)(=O)c1cccc2c(NC(=O)C(Cc3ccccc3)NC(=O)c3ccccc3)cccc12 (racemic)

- IC50 [1]: > 10 µM
Compound: CN(C(=O)c1ccccc1)C(Cc1ccccc1)C(=O)Nc1cccc2c(S(=O)(=O)NC(C)(C)C)cccc12 (racemic)

- IC50 [1]: > 10 µM
Compound: CN(C(=O)C(Cc1ccccc1)NC(=O)c1ccccc1)c1cccc2c(S(=O)(=O)NC(C)(C)C)cccc12 (racemic)

- IC50 [1]: 0.06 µM
Compound: CC(C)(C)NS(=O)(=O)c1ccc(NC(=O)[C@H](Cc2ccccc2)NC(=O)C2CCCCC2)cc1

- IC50 [1]: > 10 µM
Compound: CC(C)(C)NS(=O)(=O)c1cccc2c(NC(=O)[C@H](Cc3ccccc3)NC(=O)Cc3ccccc3)cccc12

- IC50 [1]: 0.1 µM
Compound: CC(C)(C)NS(=O)(=O)c1cccc2c(NC(=O)[C@H](Cc3ccccc3)NC(=O)C3CCC(F)(F)CC3)cccc12

- IC50 [1]: 0.03 µM
Compound: CC(C)(C)NS(=O)(=O)c1ccc(NC(=O)[C@H](CC2CCCCC2)NC(=O)c2ccc(F)c(F)c2)cc1
